Assays:
Rattus norvegicus [1] = test: Tested for % inhibition of PCP induced head-weavings in rats at 0.1 ug/kg; assay type: functional
Method in brief: (§1)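 Rats acclimatized individually at least 60 min. Compound given orally 60 min before PCP 7.5 mg/kg i.p. Head-weavings (slow side-to-side head movements) counted every 10 min for 30 min after PCP, n=6 per group. Percent inhibition versus vehicle total (100%); ED50 derived; ANOVA with Dunnett's test.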

[2] = molecular target: T1, Metabotropic glutamate receptor 2 (Rattus norvegicus, UniProt P31421); test: Tested for binding affinity against Metabotropic glutamate receptor 2 in CHO cells using [3H]-7 as radioligand; assay type: cell-based
T1 sequence (P31421 whole entry): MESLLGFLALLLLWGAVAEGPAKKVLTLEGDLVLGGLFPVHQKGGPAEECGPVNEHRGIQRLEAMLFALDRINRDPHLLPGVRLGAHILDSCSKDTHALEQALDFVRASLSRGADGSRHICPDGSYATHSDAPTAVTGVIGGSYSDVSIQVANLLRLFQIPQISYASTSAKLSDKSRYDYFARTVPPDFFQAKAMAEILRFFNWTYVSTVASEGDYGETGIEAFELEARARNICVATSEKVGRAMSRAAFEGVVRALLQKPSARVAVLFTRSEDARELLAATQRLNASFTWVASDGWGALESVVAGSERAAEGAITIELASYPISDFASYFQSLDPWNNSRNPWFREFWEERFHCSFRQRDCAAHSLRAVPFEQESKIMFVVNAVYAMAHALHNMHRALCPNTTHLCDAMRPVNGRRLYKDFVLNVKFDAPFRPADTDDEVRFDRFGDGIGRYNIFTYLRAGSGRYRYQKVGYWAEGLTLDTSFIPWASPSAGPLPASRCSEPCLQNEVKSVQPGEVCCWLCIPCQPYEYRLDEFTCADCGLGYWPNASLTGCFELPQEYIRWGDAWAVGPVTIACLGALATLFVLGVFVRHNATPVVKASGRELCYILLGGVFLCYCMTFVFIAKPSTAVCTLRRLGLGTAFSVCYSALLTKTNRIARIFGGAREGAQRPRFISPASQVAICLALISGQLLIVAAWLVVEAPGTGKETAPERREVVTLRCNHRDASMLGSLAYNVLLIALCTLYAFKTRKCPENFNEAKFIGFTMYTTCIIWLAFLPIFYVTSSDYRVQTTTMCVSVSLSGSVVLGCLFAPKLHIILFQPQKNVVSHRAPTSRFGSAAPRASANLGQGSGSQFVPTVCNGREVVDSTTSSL

Rattus norvegicus [3] = test: Tested for mGluR agonist activity by measuring the PCP induced hyperactivity in rats at 0.3 mg/kg; assay type: functional
Method in brief: (§2)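 Rats housed singly and acclimatized 60 min in activity-monitoring apparatus inside a sound-proof box. Oral dosing 180 min before PCP 5 mg/kg i.p.; locomotor counts recorded every 10 min for 120 min, n=6 per group. Total counts expressed as percent inhibition relative to vehicle (100%); ED50 derived; ANOVA plus Dunnett's test.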

Rattus norvegicus [4] = test: (§3) Effective dose to evaluate PCP induced hyper activity in rats after oral administration; assay type: functional; method in brief: as §2
[5] = molecular target: T1, Metabotropic glutamate receptor 2; test: Agonist activity against Metabotropic glutamate receptor 2 expressed in CHO cells was evaluated by measuring forskolin-induced cyclic AMP formation; assay type: functional, cell-based
[6] = molecular target: T1, Metabotropic glutamate receptor 2; test: Antagonist activity against Metabotropic glutamate receptor 2 expressed in CHO cells was evaluated in presence of 30 uM glutamic acid; assay type: functional, cell-based; conditions: read-out: EC50 (the source's name)
Rattus norvegicus [7] = test: Tested for % inhibition of PCP induced head-weavings in rats at 0.03 ug/kg; assay type: functional; method in brief: as §1
Rattus norvegicus [8] = test: Tested for mGluR agonist activity by measuring the PCP induced hyperactivity in rats at 1 mg/kg; assay type: functional; method in brief: as §2
[9] = molecular target: T2, Metabotropic glutamate receptor 3 (Rattus norvegicus, UniProt P31422); test: Tested for binding affinity against Metabotropic glutamate receptor 3 in CHO cells using [3H]-7 as radioligand; assay type: cell-based
T2 sequence (P31422 whole entry): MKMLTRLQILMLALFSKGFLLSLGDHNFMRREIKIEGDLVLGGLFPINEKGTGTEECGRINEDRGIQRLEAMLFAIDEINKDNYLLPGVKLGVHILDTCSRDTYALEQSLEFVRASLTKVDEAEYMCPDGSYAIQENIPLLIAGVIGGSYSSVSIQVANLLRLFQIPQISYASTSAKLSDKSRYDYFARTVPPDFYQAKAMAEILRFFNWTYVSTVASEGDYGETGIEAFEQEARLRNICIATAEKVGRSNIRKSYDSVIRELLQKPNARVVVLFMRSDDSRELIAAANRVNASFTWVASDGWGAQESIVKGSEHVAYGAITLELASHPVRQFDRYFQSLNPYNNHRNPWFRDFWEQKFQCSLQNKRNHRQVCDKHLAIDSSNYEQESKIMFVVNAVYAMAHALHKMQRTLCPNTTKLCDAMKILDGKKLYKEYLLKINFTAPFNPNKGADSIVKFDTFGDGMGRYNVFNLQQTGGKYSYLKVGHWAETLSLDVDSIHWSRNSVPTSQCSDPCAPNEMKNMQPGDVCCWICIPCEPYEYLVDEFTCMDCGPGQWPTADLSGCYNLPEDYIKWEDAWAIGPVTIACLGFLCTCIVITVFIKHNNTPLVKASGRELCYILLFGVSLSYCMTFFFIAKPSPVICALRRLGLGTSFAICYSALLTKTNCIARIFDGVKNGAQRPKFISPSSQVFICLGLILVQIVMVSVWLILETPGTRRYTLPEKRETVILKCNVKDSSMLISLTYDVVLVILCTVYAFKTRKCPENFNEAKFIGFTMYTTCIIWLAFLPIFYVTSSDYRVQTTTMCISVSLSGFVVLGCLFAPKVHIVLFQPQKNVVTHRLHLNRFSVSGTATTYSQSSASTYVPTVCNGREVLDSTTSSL

Rattus norvegicus [10] = test: Tested for % inhibition of PCP induced hyperactivity in rats at 0.3 mg/kg; assay type: functional; method in brief: as §2
Rattus norvegicus [11] = test: Tested for mGluR agonist activity by measuring the PCP induced hyperactivity in rats at 3 mg/kg; assay type: functional; method in brief: as §2
[12] = molecular target: T2, Metabotropic glutamate receptor 3; test: Antagonist activity against Metabotropic glutamate receptor 3 expressed in CHO cells was evaluated in presence of 30 uM glutamic acid; assay type: functional, cell-based
Method in brief: (§4)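 mGluR2- or mGluR3-expressing CHO cells grown 2 days, then held 4-5 h in medium without glutamine. Cells were preincubated 20 min at 37 °C in PBS with 1 mM IBMX, then exposed for 15 min at 37 °C to 10 µM forskolin plus test agent with 30 µM glutamic acid present. Reaction stopped with ice-cold ethanol; cAMP measured by enzyme immunoassay.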

Rattus norvegicus [13] = test: Tested for % inhibition of PCP induced hyperactivity in rats at 1 mg/kg; assay type: functional; method in brief: as §2
Rattus norvegicus [14] = test: Tested for mGluR agonist activity by measuring the PCP induced hyperactivity in rats at 0.1 mg/kg; assay type: functional; method in brief: as §2
Rattus norvegicus [15] = test: Tested for % inhibition of PCP induced hyperactivity in rats at 3 mg/kg; assay type: functional; method in brief: as §2
Rattus norvegicus [16] = test: Tested for % inhibition of PCP induced head-weavings in rats at 0.3 ug/kg; assay type: functional; method in brief: as §1
Rattus norvegicus [17] = test: Tested for % inhibition of PCP induced hyperactivity in rats at 0.1 mg/kg; assay type: functional; method in brief: as §2
Rattus norvegicus [18] = test: Tested for mGluR agonist activity by measuring the PCP induced head weaving behavior in rats at 0.1 ug/kg; assay type: functional; method in brief: as §1
Rattus norvegicus [19] = test: Tested for mGluR agonist activity by measuring the PCP induced head weaving behavior in rats at 0.03 ug/kg; assay type: functional; method in brief: as §1
[20] = molecular target: T2, Metabotropic glutamate receptor 3; test: Agonist potency against cloned Metabotropic glutamate receptor 3; assay type: functional
Rattus norvegicus [21] = test: Tested for mGluR agonist activity by measuring the PCP induced head weaving behavior in rats at 0.3 ug/kg; assay type: functional; method in brief: as §1
[22] = molecular target: T1, Metabotropic glutamate receptor 2; test: Antagonist activity against Metabotropic glutamate receptor 2 expressed in CHO cells was evaluated by measuring forskolin-induced cyclic AMP formation; assay type: functional, cell-based; method in brief: as §4
Rattus norvegicus [23] = test: Tested for mGluR agonist activity by measuring the PCP induced head-weavings in rats at 100 ug/kg; assay type: functional; method in brief: as §1
Rattus norvegicus [24] = test: Tested for % inhibition of PCP induced head-weavings in rats at 300 ug/kg; assay type: functional; method in brief: as §1
Rattus norvegicus [25] = test: Tested for mGluR agonist activity by measuring the PCP induced head-weavings in rats at 300 ug/kg; assay type: functional; method in brief: as §1
Rattus norvegicus [26] = test: (§5) Tested for mGluR agonist activity by measuring the PCP induced hyperactivity in rats at 30 mg/kg; assay type: functional; method in brief: as §2
Rattus norvegicus [27] = test: Tested for % inhibition of PCP induced head-weavings in rats at 1000 ug/kg; assay type: functional; method in brief: as §1
Rattus norvegicus [28] = test: (§6) Tested for % inhibition of PCP induced hyperactivity in rats at 10 mg/kg; assay type: functional; method in brief: as §2
Rattus norvegicus [29] = test: (§7) Tested for % inhibition of PCP induced hyperactivity in rats at 30 mg/kg; assay type: functional; method in brief: as §2
Rattus norvegicus [30] = test: Tested for % inhibition of PCP induced head-weavings in rats at 100 ug/kg; assay type: functional; method in brief: as §1
Rattus norvegicus [31] = test: Tested for mGluR agonist activity by measuring the PCP induced head-weavings in rats at 1000 ug/kg; assay type: functional; method in brief: as §1
Rattus norvegicus [32] = test: (§8) Tested for mGluR agonist activity by measuring the PCP induced hyperactivity in rats at 10 mg/kg; assay type: functional; method in brief: as §2
Rattus norvegicus [33] = test: Tested for mGluR agonist activity by measuring the head-weaving behavior in rats at 1000 ug/kg
Rattus norvegicus [34] = test: as §3; assay type: functional; remark: listed apart in the source
Rattus norvegicus [35] = test: Tested for mGluR agonist activity by measuring the PCP induced hyperactivity in rats at 100 mg/kg; assay type: functional
Rattus norvegicus [36] = test: Tested for % inhibition of PCP induced head-weavings in rats at 10000 ug/kg
Rattus norvegicus [37] = test: as §6; assay type: functional; remark: listed apart in the source
Rattus norvegicus [38] = test: as §5; assay type: functional; remark: listed apart in the source
Rattus norvegicus [39] = test: Effective dose to evaluate PCP induced head-weaving behavior in rats after oral administration; assay type: functional
Rattus norvegicus [40] = test: Tested for mGluR agonist activity by measuring the PCP induced hyperactivity in rats at […]; assay type: functional
Rattus norvegicus [41] = test: Tested for % inhibition of PCP induced hyperactivity in rats at 100 mg/kg
Rattus norvegicus [42] = test: as §8; assay type: functional; remark: listed apart in the source
Rattus norvegicus [43] = test: as §7; assay type: functional; remark: listed apart in the source

SMILES: N[C@@]1(C(=O)O)CC(=O)[C@@H]2[C@H]1[C@@]2(F)C(=O)O (stereo in doubt; (+)-14)
- inhibition in vivo at 0.0001 mg/kg (Rattus norvegicus [1]): 52%
- Ki [2]: 0.0033 µM
- Total counts (Rattus norvegicus [3]): 27700
- ED50 (Rattus norvegicus [4]): 0.3 mg/kg
- EC50 [5]: 0.00057 µM
- IC50 [6]: > 100 µM
- inhibition in vivo at 3e-05 mg/kg (Rattus norvegicus [7]): 21%
- Total counts (Rattus norvegicus [8]): 26100
- Ki [9]: 0.00362 µM
- inhibition in vivo at 0.3 mg/kg (Rattus norvegicus [10]): 54%
- Total counts (Rattus norvegicus [11]): 7760
- EC50 [12]: > 100 µM
- inhibition in vivo at 1 mg/kg (Rattus norvegicus [13]): 56%
- Total counts (Rattus norvegicus [14]): 38500
- inhibition in vivo at 3 mg/kg (Rattus norvegicus [15]): 87%
- inhibition in vivo at 0.0003 mg/kg (Rattus norvegicus [16]): 86%
- inhibition in vivo at 0.1 mg/kg (Rattus norvegicus [17]): 36%
- Total counts (Rattus norvegicus [18]): 16.2
- Total counts (Rattus norvegicus [19]): 27.1
- EC50 [20]: 0.00207 µM
- Total counts (Rattus norvegicus [21]): 4.88

SMILES: N[C@@]1(C(=O)O)CC[C@@H]2[C@H]1[C@@]2(F)C(=O)O (stereo in doubt; (-)-11)
- Ki [2]: 0.0225 µM
- EC50 [5]: 0.0166 µM
- IC50 [6]: > 100 µM
- Ki [9]: 0.0417 µM
- EC50 [12]: > 100 µM
- EC50 [20]: 0.0809 µM

SMILES: C[C@]1(C(=O)O)[C@@H]2CC[C@@](N)(C(=O)O)[C@@H]21 (racemic)
- EC50 [5]: > 100 µM
- EC50 [22]: > 100 µM

SMILES: N[C@@]1(C(=O)O)CC(O)[C@@H]2[C@H]1[C@@]2(F)C(=O)O (mixture of isomers)
- EC50 [5]: 0.021 µM
- IC50 [6]: > 100 µM

SMILES: N[C@@]1(C(=O)O)CC[C@@H]2[C@H]1[C@@]2(F)C(=O)O (racemic)
- EC50 [5]: 0.0342 µM

SMILES: N[C@@]1(C(=O)O)CC(=O)[C@@H]2[C@H]1[C@@]2(F)C(=O)O (stereo in doubt; (-)-14)
- EC50 [5]: 0.0947 µM

SMILES: N[C@]1(C(=O)O)[C@H]2[C@@H](CC1(F)F)[C@@H]2C(=O)O (racemic)
- EC50 [5]: > 100 µM
- IC50 [6]: 36.2 µM

SMILES: N[C@@]1(C(=O)O)CC(=O)[C@@H]2[C@H]1[C@@]2(F)C(=O)O (racemic)
- EC50 [5]: 0.00126 µM

SMILES: N[C@]1(C(=O)O)[C@H]2[C@@H](C[C@@H]1F)[C@@H]2C(=O)O
- Total counts (Rattus norvegicus [23]): 25.5
- ED50 (Rattus norvegicus [4]): 5.1 mg/kg
- inhibition in vivo at 0.3 mg/kg (Rattus norvegicus [24]): 47%
- Total counts (Rattus norvegicus [25]): 21
- Total counts (Rattus norvegicus [26]): 1850
- inhibition in vivo at 1 mg/kg (Rattus norvegicus [27]): 81%
- Ki [9]: 0.0659 µM
- inhibition in vivo at 10 mg/kg (Rattus norvegicus [28]): 79%
- Total counts (Rattus norvegicus [11]): 40600
- EC50 [12]: > 100 µM
- inhibition in vivo at 30 mg/kg (Rattus norvegicus [29]): 97%
- inhibition in vivo at 0.1 mg/kg (Rattus norvegicus [30]): 35%
- inhibition in vivo at 3 mg/kg (Rattus norvegicus [15]): 26%
- Total counts (Rattus norvegicus [31]): 7.5
- Total counts (Rattus norvegicus [32]): 11300
- EC50 [20]: 0.0454 µM

SMILES: N[C@@]1(C(=O)O)CC[C@@H]2[C@H]1[C@@]2(F)C(=O)O (stereo in doubt; (+)11)
- EC50 [5]: 1.12 µM

SMILES: N[C@@]1(C(=O)O)CC[C@H]2[C@H](C(=O)O)[C@H]21
- Number of head-weavings (Rattus norvegicus [33]): 33
- ED50 (Rattus norvegicus [34]): > 100 mg/kg
- Total counts (Rattus norvegicus [35]): 36000
- Inhibition % (Rattus norvegicus [36]): 83%
- inhibition in vivo at 10 mg/kg (Rattus norvegicus [37]): 37%
- Total counts (Rattus norvegicus [38]): 43800
- Ki [9]: 0.0535 µM
- ED50 (Rattus norvegicus [39]): 3 mg/kg
- Total counts (Rattus norvegicus [40]): 6.5
- inhibition in vivo at 100 mg/kg (Rattus norvegicus [41]): 44%
- Total counts (Rattus norvegicus [42]): 40600
- EC50 [20]: 0.0628 µM
- inhibition in vivo at 30 mg/kg (Rattus norvegicus [43]): 32%
